According to ChEMBL document CHEMBL1221186, “Enhancement of capillary leakage and restoration of lymphocyte egress by a chiral S1P1 antagonist in vivo” (Nat Chem Biol, 2006):
Calls of active or inactive are those of the source. The calls are words filed in the database; no cut-off is given here.

Legend:
Mus musculus [1] = assay: Inhibition of SEW2871-induced lymphocyte egress in C57BL1/6J mouse assessed as blood lymphocyte sequestration at 10 to 20 mg/kg, ip; type: functional, organism-based
Procedure, shortened: (§1)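 C57BL6 mice were given antagonist i.p. (10 mg/kg, or 3 mg/kg where stated) at the time of oral SEW2871 (up to 20 mg/kg) or vehicle. At 5 h, EDTA blood was taken for full blood counts and differential counts on a veterinary autoanalyzer calibrated for mouse. Blood lymphocyte data pooled n=12 per group; Student's t-test.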

[2] = biological target: T1, Sphingosine 1-phosphate receptor 1 (Homo sapiens, UniProt P21453); assay: Antagonist activity at human S1P1 receptor expressed in CHO cells assessed as inhibition of SEW2871-induced [35S]GTPgamma binding; type: functional, cell-based
Procedure, shortened: (§2)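 Membranes from CHO cells stably expressing human S1P1. [35S]GTPγS binding with serial dilutions of S1P or SEW2871 added (1–10 µg protein per well), with or without 30 min antagonist preincubation. Binding was normalized to the percentage induced by maximal S1P. Ki derived from the agonist EC50 shift.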

Mus musculus [3] = species on record: Mus musculus; assay: Inhibition of SEW2871-induced protection against VEGF-induced capillary leakage in Balb/cByJ mouse assessed as skin leakage of Evans blue dye from plasma into interstitial spaces by Miles assay; type: functional, organism-based; conditions: Skin of body
Procedure, shortened: (§3)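 Male Balb/cByJ mice (30 g) got i.p. vehicle (10 mM Na2CO3, 2% β-hydroxypropyl-cyclodextran) or antagonist 10 mg/kg, then oral SEW2871 20 mg/kg or vehicle. At 4.5 h, 0.5% Evans blue was given i.v. Intradermal murine VEGF165 (100 ng) or PBS/0.1% BSA was injected in triplicate. After 30 min, skin biopsies were extracted in formamide at 58 °C and read at 565 nm (VEGF minus BSA). ANOVA/Bonferroni.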

[4] = biological target: T1, Sphingosine 1-phosphate receptor 1; assay: Antagonist activity at human S1P1 receptor expressed in CHO cells assessed as inhibition of S1P-induced [35S]GTPgamma binding; type: functional, cell-based; procedure, shortened: as §2
Mus musculus [5] = assay: Toxicity in ip dosed C57BL1/6J mouse assessed as induction of spontaneous pulmonary edema by Evan blue dye leakage assay; type: organism-based; conditions: in vivo
Mus musculus [6] = assay: Inhibition of SEW2871-induced lymphocyte maturation in C57BL1/6J mouse assessed as medullary thymocyte phenotypic maturation at 10 to 20 mg/kg, ip; type: functional, organism-based
Procedure, shortened: (§4)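 Mice received oral SEW2871 (20 mg/kg) with or without i.p. antagonist (10 mg/kg). Thymi were removed at 5 h and CD69 on single-positive CD4+ thymocytes was measured by flow cytometry. n=3.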

[7] = biological target: Sphingosine 1-phosphate receptor 5 (Homo sapiens) (UniProt Q9H228); assay: Antagonist activity at human S1P5 receptor expressed in CHO cells assessed as inhibition of S1P-induced [35S]GTPgamma binding at 10 uM; type: functional, cell-based
Procedure, shortened: (§5)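 Membranes from CHO cells expressing human S1P2, S1P3 or S1P5. [35S]GTPγS binding with serial dilutions of S1P added to membranes (1–10 µg protein per well), with or without 30 min preincubation. Antagonist concentrations were as previously described.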

[8] = biological target: T1, Sphingosine 1-phosphate receptor 1; assay: Antagonist activity at human S1P1 receptor expressed in CHO cells assessed as inhibition of S1P-induced Akt phosphorylation at 10 uM by Western blot; type: functional, cell-based
Procedure, shortened: (§6)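 CHO cells stably expressing human S1P1 or S1P3 were grown to 50% confluence and serum-starved for 16 h. Cells were preincubated 1 h with antagonist at 10 µM, then stimulated 5 min with S1P or SEW2871 in serum-free medium with 0.1% fatty-acid-free BSA. Western blots of lysates gave phospho-ERK1/2 and phospho-Akt band intensities normalized to total ERK1/2 or Akt. n≥3.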

Mus musculus [9] = assay: Inhibition of SEW2871-induced lymphopenia in C57BL1/6J mouse at 3 mg/kg, ip; type: functional, organism-based; design: dose 3 mg/kg; procedure, shortened: as §1
[10] = biological target: Sphingosine 1-phosphate receptor 3 (Homo sapiens) (UniProt Q99500); assay: Agonist activity at human S1P3 receptor expressed in CHO cells assessed as stimulation of [35S]GTPgamma binding at 10 uM; type: functional, cell-based; procedure, shortened: as §5
[11] = biological target: Sphingosine 1-phosphate receptor 3 (Homo sapiens) (UniProt Q99500); assay: Antagonist activity at human S1P3 receptor expressed in CHO cells assessed as inhibition of S1P-induced [35S]GTPgamma binding at 10 uM; type: functional, cell-based; procedure, shortened: as §5
[12] = biological target: Sphingosine 1-phosphate receptor 2 (Homo sapiens) (UniProt O95136); assay: Agonist activity at human S1P2 receptor expressed in CHO cells assessed as stimulation of [35S]GTPgamma binding at 10 uM; type: functional, cell-based; procedure, shortened: as §5
Mus musculus [13] = assay: Effect on CD69 expression in single positive CD4+ thymocytes in thymic medulla of C57BL1/6J mouse at 10 mg/kg, ip by FACS method; type: organism-based; design: dose 10 mg/kg, route intraperitoneal; conditions: in vivo; procedure, shortened: as §4
[14] = biological target: Sphingosine 1-phosphate receptor 3 (Homo sapiens) (UniProt Q99500); assay: Antagonist activity at human S1P3 receptor expressed in CHO cells assessed as inhibition of S1P-induced ERK1/2 phosphorylation at 10 uM by Western blot; type: functional, cell-based; procedure, shortened: as §6
[15] = biological target: T1, Sphingosine 1-phosphate receptor 1; assay: Inhibition of GFP-tagged human S1P1 receptor internalization expressed in HEK293 cells at 10 uM by fluorimetric assay; type: cell-based
[16] = biological target: Sphingosine 1-phosphate receptor 2 (Homo sapiens) (UniProt O95136); assay: Antagonist activity at human S1P2 receptor expressed in CHO cells assessed as inhibition of S1P-induced [35S]GTPgamma binding at 10 uM; type: functional, cell-based; procedure, shortened: as §5
[17] = Plasma clearance in cannulated rat at 1 mg/kg, iv by LC-MS method; type: ADME, organism-based; design: dose 1 mg/kg, route intravenous
Procedure, shortened: (§7)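 Cannulated rats (n=3) were given 1 mg/kg i.v. Plasma levels were followed by LC-MS to derive half-life, steady-state volume of distribution and plasma clearance.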

[18] = Volume of distribution at steady state in cannulated rat at 1 mg/kg, iv by LC-MS method; type: ADME, organism-based; design: dose 1 mg/kg, route intravenous; conditions: in vivo, read-out: Vdss; procedure, shortened: as §7
[19] = biological target: Sphingosine 1-phosphate receptor 3 (Homo sapiens) (UniProt Q99500); assay: Antagonist activity at human S1P3 receptor expressed in CHO cells assessed as inhibition of S1P-induced Akt phosphorylation at 10 uM by Western blot; type: functional, cell-based; procedure, shortened: as §6
[20] = Plasma concentration in mouse at 10 mg/kg, ip after 5 hrs; type: ADME, organism-based; design: dose 10 mg/kg, route intraperitoneal
Procedure, shortened: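 Plasma concentration measured by LC-MS in mice 5 h after i.p. injection of 10 mg/kg.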

Mus musculus [21] = assay: Inhibition of SEW2871-induced loss of CD69 expression in single positive CD4+ thymocytes in thymic medulla of C57BL1/6J mouse at 10 mg/kg, ip by FACS method; type: functional, organism-based; design: dose 10 mg/kg; procedure, shortened: as §4
[22] = biological target: T1, Sphingosine 1-phosphate receptor 1; assay: Antagonist activity at human S1P1 receptor expressed in CHO cells assessed as inhibition of S1P-induced ERK1/2 phosphorylation at 10 uM by Western blot; type: functional, cell-based; procedure, shortened: as §6
[23] = Half life in cannulated rat at 1 mg/kg, iv by LC-MS method; type: ADME, organism-based; design: dose 1 mg/kg, route intravenous; conditions: in vivo; procedure, shortened: as §7
[24] = biological target: Sphingosine 1-phosphate receptor 5 (Homo sapiens) (UniProt Q9H228); assay: Agonist activity at human S1P5 receptor expressed in CHO cells assessed as stimulation of [35S]GTPgamma binding at 10 uM; type: functional, cell-based; procedure, shortened: as §5
Mus musculus [25] = species on record: Mus musculus; assay: Potentiation of VEGF-induced capillary leakage in Balb/cByJ mouse assessed as skin leakage of Evans blue dye from plasma into interstitial spaces Miles assay; type: functional, organism-based; conditions: Skin of body; procedure, shortened: as §3
Mus musculus [26] = assay: Inhibition of SEW2871-induced medullary arrest of T cells in inguinal lymph nodes of BALB/c mouse at 10 mg/kg, iv by FITC-conjugated dextran staining based In vivo two-photon imaging method; type: functional, organism-based; design: dose 10 mg/kg; conditions: T-cell
Procedure, shortened: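 Adoptively transferred CFSE-labelled CD4+ T cells in BALB/c mice. Mice were dosed orally with SEW2871 (10 mg/kg), and the inguinal lymph node was imaged by intravital two-photon microscopy 4–6 h later. Medullary sinus labelled with footpad rhodamine-dextran. Antagonist 10 mg/kg given i.v. during imaging; instantaneous T-cell velocities tracked in medulla and cortex.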

[27] = biological target: T1, Sphingosine 1-phosphate receptor 1; assay: Antagonist activity at human S1P1 receptor expressed in CHO cells assessed as inhibition of SEW2871-induced Akt phosphorylation at 10 uM by Western blot; type: functional, cell-based; procedure, shortened: as §6
Mus musculus [28] = assay: Toxicity in ip dosed C57BL1/6J mouse assessed as effect on percentage of lymphocyte within total WBCs counts in peripheral blood at 10 mg/kg, ip; type: organism-based; design: dose 10 mg/kg, route intraperitoneal; conditions: in vivo; procedure, shortened: as §1
Mus musculus [29] = assay: Toxicity in ip dosed C57BL1/6J mouse assessed as effect on lymphocyte number at 10 mg/kg, ip; type: organism-based; design: dose 10 mg/kg, route intraperitoneal; conditions: in vivo; procedure, shortened: as §1
[30] = biological target: T1, Sphingosine 1-phosphate receptor 1; assay: Antagonist activity at human S1P1 receptor expressed in CHO cells assessed as inhibition of SEW2871-induced ERK1/2 phosphorylation at 10 uM by Western blot; type: functional, cell-based; procedure, shortened: as §6

T1 sequence (P21453 whole entry): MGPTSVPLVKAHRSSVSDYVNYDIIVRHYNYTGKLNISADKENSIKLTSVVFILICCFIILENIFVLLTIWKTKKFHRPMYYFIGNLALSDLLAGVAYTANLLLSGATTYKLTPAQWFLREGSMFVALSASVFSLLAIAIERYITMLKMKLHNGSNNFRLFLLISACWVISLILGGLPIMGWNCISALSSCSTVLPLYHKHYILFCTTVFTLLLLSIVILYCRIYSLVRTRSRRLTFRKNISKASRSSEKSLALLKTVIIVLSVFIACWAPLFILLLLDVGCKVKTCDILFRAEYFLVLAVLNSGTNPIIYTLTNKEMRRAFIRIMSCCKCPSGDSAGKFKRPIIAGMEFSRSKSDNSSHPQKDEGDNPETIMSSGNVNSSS
Sequence of Sphingosine 1-phosphate receptor 3 (Homo sapiens) (Q99500 whole entry): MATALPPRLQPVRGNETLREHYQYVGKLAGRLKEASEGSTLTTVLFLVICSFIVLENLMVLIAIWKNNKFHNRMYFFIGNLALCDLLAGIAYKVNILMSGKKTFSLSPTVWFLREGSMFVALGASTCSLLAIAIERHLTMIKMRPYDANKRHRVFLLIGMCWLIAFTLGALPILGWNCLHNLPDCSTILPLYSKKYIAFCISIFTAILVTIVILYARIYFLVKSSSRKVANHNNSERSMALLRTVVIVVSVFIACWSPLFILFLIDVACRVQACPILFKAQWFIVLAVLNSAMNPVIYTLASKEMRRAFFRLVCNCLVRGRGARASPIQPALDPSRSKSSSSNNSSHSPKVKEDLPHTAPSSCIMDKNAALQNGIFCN
Sequence of Sphingosine 1-phosphate receptor 5 (Homo sapiens) (Q9H228 whole entry): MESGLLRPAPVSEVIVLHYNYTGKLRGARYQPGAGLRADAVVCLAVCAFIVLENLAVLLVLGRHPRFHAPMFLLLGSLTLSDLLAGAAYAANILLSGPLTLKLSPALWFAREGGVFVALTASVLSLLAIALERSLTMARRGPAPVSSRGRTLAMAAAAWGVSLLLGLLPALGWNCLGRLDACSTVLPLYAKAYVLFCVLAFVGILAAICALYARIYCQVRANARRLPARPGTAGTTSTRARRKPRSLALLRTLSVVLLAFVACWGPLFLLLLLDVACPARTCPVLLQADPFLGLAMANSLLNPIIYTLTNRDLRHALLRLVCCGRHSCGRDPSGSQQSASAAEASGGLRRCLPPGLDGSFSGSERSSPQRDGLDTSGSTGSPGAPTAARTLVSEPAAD
Sequence of Sphingosine 1-phosphate receptor 2 (Homo sapiens) (O95136 whole entry): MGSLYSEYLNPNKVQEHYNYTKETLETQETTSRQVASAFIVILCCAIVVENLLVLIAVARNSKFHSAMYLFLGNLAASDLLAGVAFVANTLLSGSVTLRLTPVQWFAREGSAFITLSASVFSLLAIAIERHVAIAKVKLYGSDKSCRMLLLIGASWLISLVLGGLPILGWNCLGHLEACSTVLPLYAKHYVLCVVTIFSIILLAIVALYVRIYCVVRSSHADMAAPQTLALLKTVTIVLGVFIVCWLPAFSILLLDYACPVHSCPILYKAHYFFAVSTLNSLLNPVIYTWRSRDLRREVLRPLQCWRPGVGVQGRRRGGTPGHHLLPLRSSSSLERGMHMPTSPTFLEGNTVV

CCCCCCc1cccc(NC(=O)[C@@H](N)CCP(=O)(O)O)c1
inhibition (Mus musculus [1]): inactive
Ki [2]: 2840 nM
inhibition (Mus musculus [3]): inactive
Ki [4]: 4630 nM
Activity (Mus musculus [5]): Non-toxic
inhibition (Mus musculus [6]): inactive

CCCCCCc1cccc(NC(=O)[C@H](N)CCP(=O)(O)O)c1
inhibition [7]: inactive
inhibition (Mus musculus [1]): Active
inhibition [8]: > 70%
inhibition (Mus musculus [9]): Active
Activity [10]: inactive
inhibition [11]: inactive
Activity [12]: inactive
Activity (Mus musculus [13]): Non-toxic
inhibition [14]: inactive
Ki [2]: 18 nM
inhibition [15]: Active
inhibition [16]: inactive
clearance [17]: 4.63 mL/min/kg
Vd [18]: 0.46 L/kg
inhibition [19]: inactive
concentration at 5 h [20]: 268 nM
inhibition (Mus musculus [21]): Active
inhibition [22]: > 70%
half-life [23]: 1.22 h
inhibition (Mus musculus [3]): Active
Activity [24]: inactive
Activity (Mus musculus [25]): Active
inhibition (Mus musculus [26]): Active
Ki [4]: 77 nM
inhibition [27]: Active
Activity (Mus musculus [28]): Non-toxic
Activity (Mus musculus [5]): Dose-dependent effect
Activity (Mus musculus [29]): Non-toxic
inhibition (Mus musculus [6]): Active
inhibition [30]: Active
